ChEMBL document CHEMBL1142136, “Contribution of target gene mutations and efflux to decreased susceptibility of Salmonella enterica serovar typhimurium to fluoroquinolones and other antimicrobials” (2007)

What was measured:
Assay type in all cases: functional, Salmonella enterica subsp. enterica serovar Typhimurium
Salmonella typhimurium [1] = assay: Antimicrobial activity against Salmonella enterica serovar Typhimurium S21-2 gyrA+ with ParC S80I mutation
Method in brief: (§1)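 MICs measured by broth microdilution on the Sensititre automated system and interpreted by CLSI broth microdilution standards. Ciprofloxacin was also tested by agar dilution, widening the range to 0.0075–128 μg/ml. Quality control strains were E. coli ATCC 25922 and 35218, E. faecalis ATCC 29212, S. aureus ATCC 29213 and P. aeruginosa ATCC 27853.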

Salmonella typhimurium [2] = assay: Antimicrobial activity against Salmonella enterica serovar Typhimurium CHS14 gyrA+ with GyrA D87G mutation; method in brief: as §1
Salmonella typhimurium [3] = assay: Antimicrobial activity against Salmonella enterica serovar Typhimurium CHS38 with GyrA D87G mutation; method in brief: as §1
Salmonella typhimurium [4] = assay: Antimicrobial activity against Salmonella enterica serovar Typhimurium CS3 tolC::Kan with GyrA S83F, D87N, parC S80I mutation; method in brief: as §1
Salmonella typhimurium [5] = assay: Antimicrobial activity against Salmonella enterica serovar Typhimurium S21-4 acrAB::Kan with GyrA S83F, ParC S80I mutation; method in brief: as §1
Salmonella typhimurium [6] = assay: Antimicrobial activity against Salmonella enterica serovar Typhimurium CS9 gyrA+ with GyrA S83F, D87N, ParC S80I mutation; method in brief: as §1
Salmonella typhimurium [7] = assay: Antimicrobial activity against Salmonella enterica serovar Typhimurium CHS18 acrAB::Kan with GyrA S38F mutation; method in brief: as §1
Salmonella typhimurium [8] = assay: Antimicrobial activity against Salmonella enterica serovar Typhimurium CS1 acrAB::Kan with GyrA S83F, D87N, ParC S80I mutation; method in brief: as §1
Salmonella typhimurium [9] = assay: Antimicrobial activity against Salmonella enterica serovar Typhimurium CHS18 gyrA+ with GyrA S38F mutation; method in brief: as §1
Salmonella typhimurium [10] = assay: Antimicrobial activity against Salmonella enterica serovar Typhimurium S21-4 tolC::Kan with GyrA S83F, ParC S80I mutation; method in brief: as §1
Salmonella typhimurium [11] = assay: Antimicrobial activity against Salmonella enterica serovar Typhimurium CHS38 tolC::Kan with GyrA D87G mutation; method in brief: as §1
Salmonella typhimurium [12] = assay: Antimicrobial activity against Salmonella enterica serovar Typhimurium GyrA S21-1 acrAB::Kan with GyrA S83F mutation; method in brief: as §1
Salmonella typhimurium [13] = assay: Antimicrobial activity against Salmonella enterica serovar Typhimurium S21 acrAB::Kan
Method in brief: (§2)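 MICs by automated broth microdilution panels, interpreted to CLSI broth microdilution standards. Ciprofloxacin additionally tested by agar dilution across 0.0075 to 128 μg/ml. Quality control strains: E. coli ATCC 25922 and 35218, Enterococcus faecalis ATCC 29212, S. aureus ATCC 29213, P. aeruginosa ATCC 27853. Test strains are kanamycin-marked deletion mutants of ground-beef isolate S21.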

Salmonella typhimurium [14] = assay: Antimicrobial activity against Salmonella enterica serovar Typhimurium CHS18 with GyrA S38F mutation; method in brief: as §1
Salmonella typhimurium [15] = assay: Antimicrobial activity against Salmonella enterica serovar Typhimurium CHS38 gyrA+ with GyrA D87G mutation; method in brief: as §1
Salmonella typhimurium [16] = assay: Antimicrobial activity against Salmonella enterica serovar Typhimurium S21-2 acrAB::Kan with GyrA S83F, ParC S80I mutation; method in brief: as §1
Salmonella typhimurium [17] = assay: Antimicrobial activity against Salmonella enterica serovar Typhimurium CS1 gyrA+ with GyrA S83F, D87N, ParC S80I mutation; method in brief: as §1
Salmonella typhimurium [18] = assay: Antimicrobial activity against Salmonella enterica serovar Typhimurium CHS18 tolC::Kan with GyrA S38F mutation; method in brief: as §1
Salmonella typhimurium [19] = assay: Antimicrobial activity against Salmonella enterica serovar Typhimurium S21-1 gyrA+; method in brief: as §1
Salmonella typhimurium [20] = assay: Antimicrobial activity against Salmonella enterica serovar Typhimurium S21-1 tolC::Kan with GyrA S83F mutation; method in brief: as §1
Salmonella typhimurium [21] = assay: Antimicrobial activity against Salmonella enterica serovar Typhimurium S21 tolC::Kan; method in brief: as §2
Salmonella typhimurium [22] = assay: Antimicrobial activity against Salmonella enterica serovar Typhimurium CS9 acrAB::Kan with GyrA S83F, D87N, ParC S80I mutation; method in brief: as §1
Salmonella typhimurium [23] = assay: Antimicrobial activity against Salmonella enterica serovar Typhimurium S21-2 tolC::Kan with GyrA S83F, ParC S80I mutation; method in brief: as §1
Salmonella typhimurium [24] = assay: Antimicrobial activity against Salmonella enterica serovar Typhimurium CS3 with GyrA S83F, D87N, ParC S80I mutation; method in brief: as §1
Salmonella typhimurium [25] = assay: Antimicrobial activity against Salmonella enterica serovar Typhimurium CHS14 tolC::Kan with GyrA D87G mutant; method in brief: as §1
Salmonella typhimurium [26] = assay: Antimicrobial activity against Salmonella enterica serovar Typhimurium CHS14 with GyrA D87G mutation; method in brief: as §1
Salmonella typhimurium [27] = assay: Antimicrobial activity against Salmonella enterica serovar Typhimurium CHS14 acrAB::Kan with GyrA D87G mutation; method in brief: as §1
Salmonella typhimurium [28] = assay: Antimicrobial activity against Salmonella enterica serovar Typhimurium CS1 with GyrA S83F, D87N, ParC S80I mutation; method in brief: as §1
Salmonella typhimurium [29] = assay: Antimicrobial activity against Salmonella enterica serovar Typhimurium S21-4 with GyrA S83F, ParC S80I mutation; method in brief: as §1
Salmonella typhimurium [30] = assay: Antimicrobial activity against Salmonella enterica serovar Typhimurium S21-3 gyrA+ with ParC S80I mutation; method in brief: as §1
Salmonella typhimurium [31] = assay: Antimicrobial activity against Salmonella enterica serovar Typhimurium S21-2 with GyrA S83F, ParC S80I mutation; method in brief: as §1
Salmonella typhimurium [32] = assay: Antimicrobial activity against Salmonella enterica serovar Typhimurium CS3 gyrA+ with GyrA S83F, D87N, ParC S80I mutation; method in brief: as §1
Salmonella typhimurium [33] = assay: Antimicrobial activity against Salmonella enterica serovar Typhimurium CS1 tolC::Kan with GyrA S83F, D87N, ParC S80I mutation; method in brief: as §1
Salmonella typhimurium [34] = assay: Antimicrobial activity against Salmonella enterica serovar Typhimurium S21-1 GyrA S83F mutant; method in brief: as §1
Salmonella typhimurium [35] = assay: Antimicrobial activity against Salmonella enterica serovar Typhimurium S21; method in brief: as §1
Salmonella typhimurium [36] = assay: Antimicrobial activity against Salmonella enterica serovar Typhimurium CHS38 acrAB::Kan with GyrA D87G mutation; method in brief: as §1
Salmonella typhimurium [37] = assay: Antimicrobial activity against Salmonella enterica serovar Typhimurium S21 gyrA+; method in brief: as §1
Salmonella typhimurium [38] = assay: Antimicrobial activity against Salmonella enterica serovar Typhimurium S21-3 tolC::Kan with GyrA S83F, ParC S80I mutation; method in brief: as §1
Salmonella typhimurium [39] = assay: Antimicrobial activity against Salmonella enterica serovar Typhimurium S21-4 gyrA+ with ParC S80I mutation; method in brief: as §1
Salmonella typhimurium [40] = assay: Antimicrobial activity against Salmonella enterica serovar Typhimurium S21-3 with GyrA S83F, ParC S80I mutation; method in brief: as §1
Salmonella typhimurium [41] = assay: Antimicrobial activity against Salmonella enterica serovar Typhimurium CS3 acrAB::Kan with GyrA S83F, D87N, ParC S80I mutation; method in brief: as §1
Salmonella typhimurium [42] = assay: Antimicrobial activity against Salmonella enterica serovar Typhimurium S21-3 acrAB::Kan with GyrA S83F, ParC S80I mutation; method in brief: as §1
Salmonella typhimurium [43] = assay: Antimicrobial activity against Salmonella enterica serovar Typhimurium CS9 with GyrA S83F, D87N, ParC S80I mutation; method in brief: as §1
Salmonella typhimurium [44] = assay: Antimicrobial activity against Salmonella enterica serovar Typhimurium CS9 tolC::Kan with GyrA S83F, D87N, ParC S80I mutation; method in brief: as §1

Measured: MIC

CN1CCN(c2cc3c(cc2F)c(=O)c(C(=O)O)cn3-c2ccc(F)cc2)CC1 [DIFLOXACIN]
1 µg/mL: Salmonella typhimurium [3] | Salmonella typhimurium [5] | Salmonella typhimurium [7] | Salmonella typhimurium [10] | Salmonella typhimurium [26]
> 16 µg/mL: Salmonella typhimurium [24] | Salmonella typhimurium [28] | Salmonella typhimurium [29] | Salmonella typhimurium [31] | Salmonella typhimurium [40] | Salmonella typhimurium [43]
0.03 µg/mL: Salmonella typhimurium [25] | Salmonella typhimurium [27]
0.06 µg/mL: Salmonella typhimurium [18] | Salmonella typhimurium [36]
0.25 µg/mL: Salmonella typhimurium [9] | Salmonella typhimurium [12] | Salmonella typhimurium [16] | Salmonella typhimurium [19] | Salmonella typhimurium [20] | Salmonella typhimurium [23] | Salmonella typhimurium [35] | Salmonella typhimurium [37]
0.5 µg/mL: Salmonella typhimurium [2] | Salmonella typhimurium [6] | Salmonella typhimurium [17] | Salmonella typhimurium [32] | Salmonella typhimurium [38] | Salmonella typhimurium [42]
16 µg/mL: Salmonella typhimurium [8] | Salmonella typhimurium [22] | Salmonella typhimurium [41]
2 µg/mL: Salmonella typhimurium [1] | Salmonella typhimurium [14]
4 µg/mL: Salmonella typhimurium [4] | Salmonella typhimurium [30] | Salmonella typhimurium [33] | Salmonella typhimurium [34] | Salmonella typhimurium [39] | Salmonella typhimurium [44]
< 0.015 µg/mL: Salmonella typhimurium [11] | Salmonella typhimurium [13] | Salmonella typhimurium [15] | Salmonella typhimurium [21]

CN1C[C@@H]2C[C@H]1CN2c1cc2c(cc1F)c(=O)c(C(=O)O)cn2C1CC1 [DANOFLOXACIN]
2 µg/mL: Salmonella typhimurium [30]
0.06 µg/mL: Salmonella typhimurium [6] | Salmonella typhimurium [9] | Salmonella typhimurium [12] | Salmonella typhimurium [17] | Salmonella typhimurium [18] | Salmonella typhimurium [20] | Salmonella typhimurium [32]
0.5 µg/mL: Salmonella typhimurium [14] | Salmonella typhimurium [34]
1 µg/mL: Salmonella typhimurium [1]
> 16 µg/mL: Salmonella typhimurium [24] | Salmonella typhimurium [28] | Salmonella typhimurium [29] | Salmonella typhimurium [40] | Salmonella typhimurium [43]
4 µg/mL: Salmonella typhimurium [4] | Salmonella typhimurium [8] | Salmonella typhimurium [22] | Salmonella typhimurium [31] | Salmonella typhimurium [33] | Salmonella typhimurium [39] | Salmonella typhimurium [41] | Salmonella typhimurium [44]
0.03 µg/mL: Salmonella typhimurium [2] | Salmonella typhimurium [7] | Salmonella typhimurium [19] | Salmonella typhimurium [25] | Salmonella typhimurium [27] | Salmonella typhimurium [35] | Salmonella typhimurium [36] | Salmonella typhimurium [37]
0.25 µg/mL: Salmonella typhimurium [3] | Salmonella typhimurium [5] | Salmonella typhimurium [10] | Salmonella typhimurium [26] | Salmonella typhimurium [38] | Salmonella typhimurium [42]
0.12 µg/mL: Salmonella typhimurium [16] | Salmonella typhimurium [23]
< 0.015 µg/mL: Salmonella typhimurium [11] | Salmonella typhimurium [13] | Salmonella typhimurium [15] | Salmonella typhimurium [21]

C[C@@H]1CN(c2c(F)c(F)c3c(=O)c(C(=O)O)cn(C4CC4)c3c2F)C[C@H](C)N1 [ORBIFLOXACIN]
4 µg/mL: Salmonella typhimurium [4] | Salmonella typhimurium [8] | Salmonella typhimurium [22] | Salmonella typhimurium [33] | Salmonella typhimurium [41] | Salmonella typhimurium [44]
0.12 µg/mL: Salmonella typhimurium [2] | Salmonella typhimurium [5] | Salmonella typhimurium [9] | Salmonella typhimurium [10] | Salmonella typhimurium [12] | Salmonella typhimurium [19] | Salmonella typhimurium [20] | Salmonella typhimurium [35] | Salmonella typhimurium [37]
< 0.015 µg/mL: Salmonella typhimurium [11] | Salmonella typhimurium [13] | Salmonella typhimurium [21]
0.06 µg/mL: Salmonella typhimurium [18] | Salmonella typhimurium [36]
0.03 µg/mL: Salmonella typhimurium [25] | Salmonella typhimurium [27]
2 µg/mL: Salmonella typhimurium [1] | Salmonella typhimurium [30] | Salmonella typhimurium [34]
0.5 µg/mL: Salmonella typhimurium [3] | Salmonella typhimurium [7] | Salmonella typhimurium [38] | Salmonella typhimurium [42]
> 16 µg/mL: Salmonella typhimurium [24] | Salmonella typhimurium [28] | Salmonella typhimurium [43]
< 0.15 µg/mL: Salmonella typhimurium [15]
16 µg/mL: Salmonella typhimurium [29] | Salmonella typhimurium [31] | Salmonella typhimurium [40]
1 µg/mL: Salmonella typhimurium [14] | Salmonella typhimurium [26]
0.25 µg/mL: Salmonella typhimurium [6] | Salmonella typhimurium [16] | Salmonella typhimurium [17] | Salmonella typhimurium [23] | Salmonella typhimurium [32]
8 µg/mL: Salmonella typhimurium [39]
